Series [1] in a line: melting temperature; fluorescence melt of hairpins on a sequencing array, two-state fit, raised by 9.35 °C to match UV melts. The conditions noted are these: sodium 0.088 M. An outline of the steps:
(§1)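 Cy3 signals were normalised both to pre-quench Cy3 and to control constructs. They came from library hairpins carrying annealed Cy3 and quencher oligos on a sequenced MiSeq flow cell, imaged in 50 mM Na-HEPES pH 8.0, 25 mM NaCl, in 2.5 °C steps up to 60 °C. Bootstrapped two-state fits gave melting temperature and folding enthalpy, and four replicates were combined by inverse variance. Fitted temperatures were then raised by 9.35 °C to match UV melts.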

The nature of series [2]: folding enthalpy; higher = less favourable; fluorescence melt of hairpins on a sequencing array, two-state fit. The conditions noted are these: sodium 0.088 M. An outline of the steps:
as §1

Regarding GAAGGCGAAAGCCGATTC ((((((....)))..))), the Tm in series [1] stood at 57.8 °C. In addition, the folding enthalpy in series [2] was -14.7 kcal/mol.
Turning to GAAGGCGAAAGCCGTTTC ((((((....)))..))), the Tm in series [1] worked out at 39 °C. The folding enthalpy in series [2] is -10.9 kcal/mol.
Regarding GAAGGCGAAAGCCTCTTC ((((((....)))..))), in series [1], the Tm was found to be 54.5 °C. For the same sequence, the folding enthalpy in series [2] was -21.5 kcal/mol.
As for GAAGGGAAACCTTC (((((....))))), the Tm in series [1] was 42.5 °C. The folding enthalpy in series [2] is -20.9 kcal/mol.
The corresponding values for GAAGGTGGAAACACCCTC ((.((((....)))).)) are 33.8 °C and -12.1 kcal/mol.
The corresponding values for GAAGTACCGAAAGGTTTC (((..(((....)))))) are 27.2 °C and -9.64 kcal/mol.
Consider GAAGTACGAAAGTAATTC (((.(((....))).))), for which the Tm in series [1] was 42.9 °C. Further, the folding enthalpy in series [2] was -25.9 kcal/mol.
The matching figures for GAAGTCCGAAAGGATTTC (((.(((....))).))): 50.2 °C and -31.6 kcal/mol.
The corresponding values for GAAGTGCCGAAAGGCTTC (((..(((....)))))) are 35.5 °C and -7.5 kcal/mol.
Take GAAGTGCGAAAGCATTC (((.(((....)))))): the Tm in series [1] turned out to be 36.2 °C. In addition, the folding enthalpy in series [2] is -13.5 kcal/mol.
The matching figures for GAAGTGGGAAACCACTCC (.(((((....))))).): 38.4 °C and -14 kcal/mol.
The corresponding values for GAAGTGGGAAACCATTTC (((.(((....))).))) are 36.6 °C and -30.7 kcal/mol.
The matching figures for GAAGTGGGAAACCGCTTC ((((.((....)).)))): 51.6 °C and -31.4 kcal/mol.
As for GAATACGAAAGTAGTTC ((((((....))).))), the Tm in series [1] turned out to be 26.8 °C. Besides, the folding enthalpy in series [2] is -10.9 kcal/mol.
Regarding GAATACGAAAGTATATTC ((((((....)))..))), the Tm in series [1] was found to be 26.8 °C. Besides, the folding enthalpy in series [2] is -15.9 kcal/mol.
The matching figures for GAATACGAAAGTATCTTC ((((((....)))..))): 46.2 °C and -28.1 kcal/mol.
With GAATACGAAAGTATTTTC ((((((....)))..))), the Tm in series [1] stood at 36.9 °C. For the same sequence, the folding enthalpy in series [2] is -19.9 kcal/mol.
The corresponding values for GAATACGGAAACGCATTC ((((.((....)).)))) are 36.8 °C and -29.8 kcal/mol.
On to GAATACGGAAACGTATCC (.(((((....))))).), for which, in series [1], the Tm stood at 35.1 °C. Further, the folding enthalpy in series [2] is -15.8 kcal/mol.
The corresponding values for GAATAGGCGAAAGCCTTC (((..(((....)))))) are 29.1 °C and -8.6 kcal/mol.
On to GAATAGGGAAACCTATTC (((((((....))))))), for which the Tm in series [1] is 50 °C. Also, the folding enthalpy in series [2] is -42.1 kcal/mol.
The matching figures for GAATATGCGAAAGCATTC (((..(((....)))))): 25 °C and -9.12 kcal/mol.
For GAATATGGAAACATATCC (.(((((....))))).), in series [1], the Tm is 24.6 °C. Moreover, in series [2], the folding enthalpy is -13.6 kcal/mol.
For GAATCACGAAAGTGTTC (((.(((....)))))), the Tm in series [1] worked out at 39.3 °C. Also, the folding enthalpy in series [2] was -15.5 kcal/mol.
The corresponding values for GAATCAGGAAACCGATTC (((((.(....).))))) are 37.8 °C and -26.3 kcal/mol.
In the case of GAATCCCGAAAGGGGTTC (((.(((....))).))), the Tm in series [1] amounted to 58.1 °C. Moreover, the folding enthalpy in series [2] is -33.9 kcal/mol.
The corresponding values for GAATCCGAAAGGAAATTC ((((((....)))..))) are 29.1 °C and -15.5 kcal/mol.
As for GAATCCGAAAGGAACTTC ((((((....)))..))), the Tm in series [1] was determined as 33.1 °C. Besides, the folding enthalpy in series [2] is -13.1 kcal/mol.
Turning to GAATCCGAAAGGAGCTTC ((((((....)))..))), in series [1], the Tm turned out to be 41.6 °C. Moreover, in series [2], the folding enthalpy was -23.6 kcal/mol.
Turning to GAATCCGGAAACGGATTC (((((((....))))))), the Tm in series [1] was 63.6 °C. In series [2], the folding enthalpy is -45.2 kcal/mol.
Take GAATCTGGAAACAGATCC (.(((((....))))).): the Tm in series [1] was 33.1 °C. The folding enthalpy in series [2] was -17.1 kcal/mol.
The corresponding values for GAATCTGGAAACAGGTTC (((.(((....))).))) are 44 °C and -31.5 kcal/mol.
As to GAATGAGGAAACTCATCC (.(((((....))))).), in series [1], the Tm was determined as 29.9 °C. In series [2], the folding enthalpy is -17.4 kcal/mol.
Take GAATGCGAAAGCAATTTC ((((((....)))..))): in series [1], the Tm was determined as 30.6 °C. Moreover, the folding enthalpy in series [2] is -9.54 kcal/mol.
In the case of GAATGCGAAAGCAGCTTC ((((((....)))..))), the Tm in series [1] came to 39.7 °C. For the same sequence, the folding enthalpy in series [2] was -23 kcal/mol.
The matching figures for GAATGCGAAAGCATATTC ((((((....)))..))): 33 °C and -11.6 kcal/mol.
As to GAATGCGAAAGCATGTTC ((((((....)))..))), the Tm in series [1] was determined as 42.6 °C. In addition, the folding enthalpy in series [2] is -11.2 kcal/mol.
For GAATGCGAAAGCATTC ((((((....)))))), the Tm in series [1] was determined as 68.4 °C. Also, the folding enthalpy in series [2] is -27.6 kcal/mol.
On to GAATGCGAAAGCATTTC ((((((....))).))), for which, in series [1], the Tm came out at 50.2 °C. The folding enthalpy in series [2] is -12.5 kcal/mol.
For GAATGCGGAAACGTGTTC (((..((....))..))), in series [1], the Tm amounted to 40.3 °C. In addition, the folding enthalpy in series [2] was -31.8 kcal/mol.
The matching figures for GAATGGGCGAAAGCCTTC (((..(((....)))))): 32 °C and -6.79 kcal/mol.
Regarding GAATGGGGAAACCCATTC (((((((....))))))), the Tm in series [1] stood at 57.6 °C. For the same sequence, the folding enthalpy in series [2] is -33.7 kcal/mol.
The corresponding values for GAATGGGGAAACCCGTTC (((.(((....))).))) are 48.2 °C and -35.5 kcal/mol.
Take GAATGTGAAAACATTC ((((((....)))))): the Tm in series [1] came to 51.3 °C. In addition, the folding enthalpy in series [2] is -35.2 kcal/mol.
The corresponding values for GAATGTGGAAACACATCC (.(((((....))))).) are 36 °C and -14.1 kcal/mol.
The matching figures for GAATTACGAAAGTATTC (((.(((....)))))): 31.1 °C and -13.5 kcal/mol.
As to GAATTCCGAAAGGACTTC (((.(((....))).))), the Tm in series [1] worked out at 36.1 °C. Besides, the folding enthalpy in series [2] is -27.7 kcal/mol.
The matching figures for GAATTCGGAAACGAGTTC (((.(((....))).))): 43.9 °C and -32.5 kcal/mol.
The matching figures for GAATTGACGAAAGTCTTC (((..(((....)))))): 29.6 °C and -11.6 kcal/mol.
The matching figures for GAATTGGGAAACTAATTC (((((.(....).))))): 35.5 °C and -22.7 kcal/mol.
On to GAATTTGAAAAAATTC ((((((....)))))), for which, in series [1], the Tm is 38.8 °C. In addition, the folding enthalpy in series [2] was -26.6 kcal/mol.
For the sequence GACAAACGAAAGTTCGTC (((.(((....))).))), the Tm in series [1] was determined as 43.2 °C. Further, the folding enthalpy in series [2] is -25.2 kcal/mol.
Regarding GACAACCGAAAGGTGGTC (((.(((....))).))), the Tm in series [1] worked out at 59.2 °C. Besides, the folding enthalpy in series [2] is -35.3 kcal/mol.
As for GACAACGAAAGTTCAGTC ((((((....)))..))), in series [1], the Tm came out at 27.6 °C. Moreover, the folding enthalpy in series [2] is -14.7 kcal/mol.
The corresponding values for GACAACGAAAGTTCTGTC ((((((....)))..))) are 27 °C and -14.7 kcal/mol.
As for GACAACGAAAGTTGGTC ((((((....))).))), in series [1], the Tm was 53.1 °C. Moreover, in series [2], the folding enthalpy is -19.7 kcal/mol.
In the case of GACAACGGAAACGTTATC ((.((((....)))).)), the Tm in series [1] was determined as 31.5 °C. In addition, the folding enthalpy in series [2] is -21 kcal/mol.
The corresponding values for GACAAGAAATTGTC (((((....))))) are 37.2 °C and -17.2 kcal/mol.
As for GACAAGGGAAACCCTGTC ((((.((....)).)))), the Tm in series [1] came out at 42.5 °C. For the same sequence, the folding enthalpy in series [2] is -27.8 kcal/mol.
As for GACAAGGGAAACCTCGTC (((.(((....))).))), the Tm in series [1] came to 34.5 °C. Further, the folding enthalpy in series [2] is -22.6 kcal/mol.
With GACACACGAAAGTGCGTC (((.(((....))).))), in series [1], the Tm came out at 54.5 °C. Moreover, the folding enthalpy in series [2] was -45.2 kcal/mol.
With GACACAGGAAACTACGTC (((..((....))..))), the Tm in series [1] is 28.8 °C. Further, in series [2], the folding enthalpy was -17 kcal/mol.
The corresponding values for GACACAGGAAACTGTGCC (.(((((....))))).) are 45 °C and -14.9 kcal/mol.
GACACCGAAAGGTAGGTC ((((((....)))..))): in series [1], the Tm stood at 38.7 °C. In addition, the folding enthalpy in series [2] is -20.2 kcal/mol.
The corresponding values for GACACCGAAAGGTCGGTC ((((((....)))..))) are 35 °C and -16.7 kcal/mol.
The corresponding values for GACACCGAAAGGTCGTC ((((((....))).))) are 50.2 °C and -21.7 kcal/mol.
Regarding GACACCGAAAGGTCTGTC ((((((....)))..))), the Tm in series [1] came out at 35.2 °C. Further, the folding enthalpy in series [2] is -16.6 kcal/mol.
The corresponding values for GACACCGAAAGGTGAGTC ((((((....)))..))) are 37.3 °C and -9.36 kcal/mol.
Take GACACCGAAAGGTTGGTC ((((((....)))..))): the Tm in series [1] amounted to 40.8 °C. Further, the folding enthalpy in series [2] is -16.6 kcal/mol.
For GACACCGGAAACGATGTC ((((.((....)).)))), the Tm in series [1] was found to be 45.2 °C. In addition, the folding enthalpy in series [2] is -29.6 kcal/mol.
The corresponding values for GACACCGGAAACGGCGTC (((.(((....))).))) are 52.6 °C and -43 kcal/mol.
In the case of GACACGCGAAAGCGGTC (((.(((....)))))), the Tm in series [1] turned out to be 56 °C. Also, the folding enthalpy in series [2] was -15.3 kcal/mol.
Consider GACACGGGAAACCACGTC (((..((....))..))), for which the Tm in series [1] was found to be 34.6 °C. The folding enthalpy in series [2] is -29 kcal/mol.

These data come from the array DNA melting data of Ke et al. (doi:10.1101/2024.01.08.574731).
